A short description of the series: Toxicity liver stage against HepG2, at 10uM. Type of series: cell-based. Set-up: test concentration 10 uM, cell line HepG2-A16-CD81EGFP. The settings on record: human, HepG2-A16-CD81EGFP cells; read-out: INHIBITION
The gist of the method: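 Uninfected HepG2-A16-CD81EGFP cells, 3 × 10^3 per well, 1536-well, plated on prespotted compound at 10 μM final, parasite-free screening media added to match infected plates; puromycin 10 μM positive, DMSO 0.5% negative; run in parallel with 48 h PbLuc assay at 37 °C, 5% CO2; viability by CellTiter-Glo luminescence, normalized to controls.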
Take `Cc1noc(C)c1S(=O)(=O)N1CCC(Oc2cnccn2)CC1`: the cytotoxicity at 10 µM was 4.95%.

`CCOC(C)C(=O)Nc1cc(S(=O)(=O)NC2CC2)ccc1F` (stereo not given): the cytotoxicity at 10 µM was -7.51%.

With `COc1ccccc1CNc1cnn(CC(F)F)c1`, the cytotoxicity at 10 µM is -5.41%.

Turning to `CCc1nnc2n1CCN(C(=O)c1ccc3[nH]cnc3c1)C2`, the cytotoxicity at 10 µM is -19.1%.

Turning to `CNC(=O)[C@H]1C[C@@H]2CN(C(=O)c3ccccn3)C[C@@H]2N1S(C)(=O)=O`, the cytotoxicity at 10 µM was -1.37%.

With `Cn1cc(CN2C[C@@H]3COC[C@@H](C(=O)N4CCCCO4)[C@@H]3C2)cn1`, the cytotoxicity at 10 µM is -1.57%.

For the compound `O=C(c1ccco1)N1CCCC2(CCN(CCN3CCCC3)C2=O)C1` (stereo not given), the cytotoxicity at 10 µM is -4.73%.

For `CCc1cc(NCCc2cnccn2)n2nc(C)c(C)c2n1`, the cytotoxicity at 10 µM turned out to be 5.18%.

In the case of `O=C(O)c1cnc(OCC2CC2)c(Cl)c1`, the cytotoxicity at 10 µM was -5.38%.

As to `COCCNC(=O)NC1(c2nc(-c3ccncc3)no2)CCCCC1`, the cytotoxicity at 10 µM is -2.46%.

On to `Cn1nnc2cc(C(=O)NS(=O)(=O)c3cccc(C#N)c3)ccc21`, for which the cytotoxicity at 10 µM is -6.29%.

As to `COc1ccc(F)c(CN2CCCC(O)(CNCc3ccon3)C2=O)c1` (stereo not given), the cytotoxicity at 10 µM is 53.6%.

In the case of `Cc1cnc(C)c(Oc2ccc(CN3CCCC3)cc2Cl)n1`, the cytotoxicity at 10 µM is -1.37%.

Turning to `CCn1ncc(CN2C[C@@H]3CCCN3C[C@@H]2CCSC)c1C`, the cytotoxicity at 10 µM was -27.3%.

`Cc1ccsc1CN(Cc1ncccc1C(=O)O)C1CC1`: the cytotoxicity at 10 µM is -5.8%.

For the compound `OC(CNCCn1cccn1)c1cccc(F)c1` (stereo not given), the cytotoxicity at 10 µM was -4.41%.

As for `O=C(NCCCN1CCCC1=O)c1nc(-c2ccc3cc[nH]c3c2)no1`, the cytotoxicity at 10 µM is -7.99%.

For `Cc1cc(CN2CCCC2)cc(Oc2ccc(C(F)(F)F)cn2)c1`, the cytotoxicity at 10 µM is -9.72%.

As to `Cc1cc(CN(C)C(=O)NC2CCCN(c3ncccn3)C2)no1` (stereo not given), the cytotoxicity at 10 µM is -7.26%.

With `CCc1ccc(NC(=O)N2C[C@@H]3C[C@H](C(=O)NC)[C@H](C2)O3)cc1`, the cytotoxicity at 10 µM was 5.4%.

In the case of `CCCNC(=O)c1ccc(S(=O)(=O)NC2(COC)CCCC2)cc1`, the cytotoxicity at 10 µM was -49.9%.

In the case of `O=S(=O)(NCC1COc2ccccc2C1)N1CCOCC1` (stereo not given), the cytotoxicity at 10 µM was -1.5%.

For `O=C(Nc1ccc(Br)cc1F)c1ccc(N2CCOCC2)nn1`, the cytotoxicity at 10 µM came out at 22.4%.

Consider `CS(=O)(=O)N[C@@H]1CCN(Cc2nccs2)[C@H]1Cc1ccncc1`, for which the cytotoxicity at 10 µM was -2.48%.

With `Cc1ccc(-c2nc(CN3CCCC(C(=O)N(C)C)C3)cs2)o1` (stereo not given), the cytotoxicity at 10 µM is -14%.

On to `COc1ccc2c(ccn2CC(=O)N2CCCC2c2cnn(C)c2)c1` (stereo not given), for which the cytotoxicity at 10 µM turned out to be 3.74%.

On to `Cc1nnc([C@@H]2CC[C@@H]3[C@@H](CCN3Cc3ccccn3)O2)o1`, for which the cytotoxicity at 10 µM was 11.3%.

Consider `Cc1sc(Br)cc1S(=O)(=O)NCCN`, for which the cytotoxicity at 10 µM was -6.69%.

In the case of `O=C(N1CCOCC1)N1C[C@@H]2CC[C@H]1CN(C1Cc3ccccc3C1)C2`, the cytotoxicity at 10 µM is -4.55%.

Consider `O=C(Cc1ccn[nH]1)Nc1cncc(Br)c1O`, for which the cytotoxicity at 10 µM was -3.93%.

As for `O=C(CCCN1CCOCC1)N1CCCC(CO)(CC2CC2)C1` (stereo not given), the cytotoxicity at 10 µM was -1.5%.

Turning to `Cn1cnc(S(=O)(=O)NCC(C)(O)c2ccc3c(c2)OCO3)c1` (stereo not given), the cytotoxicity at 10 µM is -4.44%.

Take `CCc1nccn1C1CCCN(C(=O)c2ccnc(C)n2)C1` (stereo not given): the cytotoxicity at 10 µM was -1.12%.

In the case of `Cc1nnc([C@]23COC[C@H]2CN(Cc2nccs2)C3)o1`, the cytotoxicity at 10 µM is 0.872%.

Regarding `CNc1nc2c(c(C(=O)N3CCCC3)n1)CN(Cc1nccn1C)CC2`, the cytotoxicity at 10 µM is -8.74%.

For the compound `CCOc1ccc(OCc2nccc(-c3cc(C(=O)O)ccn3)n2)cc1`, the cytotoxicity at 10 µM is -11.8%.

Turning to `CNC(=O)CCc1cc(C)nc(C2CCN(c3ccccc3)CC2)c1`, the cytotoxicity at 10 µM stood at 3.56%.

Take `Cc1nn(C)c(N(C)C)c1CNCC(O)COc1ccc(F)cc1` (stereo not given): the cytotoxicity at 10 µM is 0.769%.

In the case of `O=C(CN1CCC(c2ccnn2CCO)CC1)NCC1CC1`, the cytotoxicity at 10 µM is -3.25%.

`CCN1CCN(c2nc3cn(-c4cnn(CC)c4)c(=O)c-3c[nH]2)CC1`: the cytotoxicity at 10 µM came out at 4.01%.

Take `O=C(c1cscn1)N1CCC2(CN(Cc3ccncc3)C2)C1`: the cytotoxicity at 10 µM came to 6.82%.

On to `Cc1nn(CCC#N)c(C)c1[C@@H]1C=C[C@@H](NCc2cccc(Cl)c2)C1`, for which the cytotoxicity at 10 µM is -1.45%.

Take `COCCNC(=O)C[C@@H]1COC[C@H]2CN(C(=O)C3CCOCC3)C[C@@H]12`: the cytotoxicity at 10 µM is -94.8%.

`CC(=O)NCCCSC1CCCN(c2ccccc2Cl)C1=O` (stereo not given): the cytotoxicity at 10 µM was -0.5%.

As to `CCCn1cnnc1CNC1CCCC1`, the cytotoxicity at 10 µM was -2.27%.

`COc1cc(C(=O)NCc2cc(N3CCOCC3)ncn2)ccn1`: the cytotoxicity at 10 µM was -10.8%.

With `Cc1nc2cc(O)nn2c(C)c1CCC(=O)NCCc1ccccc1`, the cytotoxicity at 10 µM was -6.65%.

Regarding `CS(=O)(=O)N1CC[C@]2(O)CCN(CCCC(=O)c3ccccc3)C[C@@H]2C1`, the cytotoxicity at 10 µM is -8.86%.

On to `Cc1cccc(CN2CCc3nnc(CO)n3CC2)n1`, for which the cytotoxicity at 10 µM was 6.41%.

Take `COc1cc(CCC(=O)N2CCC(c3cncc(C)n3)CC2)on1`: the cytotoxicity at 10 µM was 4.46%.

Consider `NC(=O)c1ccc(C2CCCN2C(=O)CCc2nc3ccccc3s2)s1` (stereo not given), for which the cytotoxicity at 10 µM is -8.8%.

For `CCC(=O)Nc1cccc(OCC(=O)N2CC=CC2C(C)C)c1` (stereo not given), the cytotoxicity at 10 µM is -0.115%.

In the case of `COc1cccc2c1OCC(CNC(=O)CN(C)C1CCCC1)C2` (stereo not given), the cytotoxicity at 10 µM was -147%.

In the case of `CCCN1CC2(CCN(C)CC2)CC1C(=O)NCCn1cccn1` (stereo not given), the cytotoxicity at 10 µM was -5.46%.

Take `COc1ccc(C2=CCN(C(=O)C3CCCN(C(N)=O)C3)CC2)cc1` (stereo not given): the cytotoxicity at 10 µM was -10.1%.

With `CCOC(=O)C1(Cc2cccc(OC)c2)CCN(Cc2ncc[nH]2)CC1`, the cytotoxicity at 10 µM was -7.82%.

Turning to `CCC(=O)Nc1ccc2c(ccn2CC(=O)N(CC)CC)c1`, the cytotoxicity at 10 µM is -12.2%.

With `CN(C)C(=O)CCNC(=O)NCc1ccc(Br)cc1Cl`, the cytotoxicity at 10 µM was 2.96%.

On to `CS(=O)(=O)N1CCC2(CC1)CC(CC(=O)NC1CC1)c1ccccc12` (stereo not given), for which the cytotoxicity at 10 µM was -0.105%.

On to `COc1ccc(-n2ccc(C(=O)N(CCN(C)C)C(C)C)n2)cc1`, for which the cytotoxicity at 10 µM was -3.29%.

As for `COCC(=O)Nc1cnc(N2CCCC2)nc1`, the cytotoxicity at 10 µM is -5.93%.

As to `CNC(=O)CCc1cc(C)nc(C2CCN(C(=O)CN(C)C)CC2)c1`, the cytotoxicity at 10 µM was -3.48%.

Consider `COCCCN1C(=O)CC[C@H]2CN(Cc3cc4ccccc4o3)CC[C@H]21`, for which the cytotoxicity at 10 µM is 23.8%.

Turning to `CCn1nc(C)c2nc(C(C)C)nc(NCC(=O)N3CCOCC3)c21`, the cytotoxicity at 10 µM was determined as 3.07%.

Turning to `CC(C)c1cc(C(=O)NCc2nc(-c3ccc(F)cc3)n[nH]2)n[nH]1`, the cytotoxicity at 10 µM was -1.75%.

In the case of `NC(=O)Nc1cc(F)ccc1SCC(F)F`, the cytotoxicity at 10 µM came out at 0.0687%.

On to `O=C(c1ccc(F)cc1)N1CCN2C[C@H](Oc3cccnc3)C[C@H]2C1`, for which the cytotoxicity at 10 µM is 3.77%.

For `CC(C)CCN(C(=O)CCn1cc(S(N)(=O)=O)cn1)C1CC1`, the cytotoxicity at 10 µM was determined as 3.92%.

With `O=C(c1csc(-c2ccco2)n1)N1CCN2CCCCC2C1` (stereo not given), the cytotoxicity at 10 µM came to 5.6%.

On to `COc1ccc(Cl)cc1CC(=O)NS(=O)(=O)c1ccc(C(N)=O)cc1`, for which the cytotoxicity at 10 µM was -2.64%.

Take `COc1ccc(CN2CCc3nc4ccsc4c(=O)n3CC2)c(C)c1C`: the cytotoxicity at 10 µM is 67.3%.

In the case of `c1cncc(OCc2noc3c2CN(Cc2ccoc2)CC3)c1`, the cytotoxicity at 10 µM is -8.33%.

Take `O=S(=O)(CCc1ccccc1)Nc1cc(Cl)ccn1`: the cytotoxicity at 10 µM was -4.81%.

Consider `CN(C)CC1CSCCCN1C(=O)c1ccsc1` (stereo not given), for which the cytotoxicity at 10 µM amounted to 5.09%.

Regarding `COc1cccc2c1OCCCN(c1nc(N)nc3c1CCNC3)C2`, the cytotoxicity at 10 µM was determined as 0.944%.

On to `CN(Cc1cn2ccccc2c1C#N)C1CCCN(c2cccnn2)C1` (stereo not given), for which the cytotoxicity at 10 µM is -11.9%.

For the compound `O=S(=O)(c1ccccc1Cl)N1CCCC(c2ncc[nH]2)C1` (stereo not given), the cytotoxicity at 10 µM was found to be 5.48%.

Regarding `O=C(CN1CC(c2nc(-c3ccco3)no2)C1)NCCc1ccccc1`, the cytotoxicity at 10 µM was -9.54%.

Regarding `COCCN1CCC(CNC(=O)CCc2cc(F)ccc2F)C1` (stereo not given), the cytotoxicity at 10 µM is -4.05%.

Take `CC(C)NC(=O)N1CCC2(COCc3cnc(-c4ccccc4)nc32)C1` (stereo not given): the cytotoxicity at 10 µM is -0.311%.

Turning to `COc1ccc(OC2CCN(Cc3ccn(C)c(=O)c3)CC2)cc1`, the cytotoxicity at 10 µM is -5.25%.

As to `O=C(N1CCCCC1)N1CCN(c2ccc(Cl)nn2)C(=O)C1`, the cytotoxicity at 10 µM amounted to 8.24%.

As for `CSCCC(NC(N)=O)C(=O)N1CCC(Cc2ccccc2)CC1` (stereo not given), the cytotoxicity at 10 µM came out at 1.28%.

Take `CCOC(=O)N1C[C@@H]2CC[C@H]1CN(Cc1ccccc1)C2`: the cytotoxicity at 10 µM is 2.7%.

Consider `O=C(Nc1cccnc1)[C@H]1CN(Cc2ccco2)C[C@H]2OCC[C@@H]12`, for which the cytotoxicity at 10 µM is -114%.

As for `c1ccc(C2CCCN(c3ncnc4c3CCNC4)CC2)cc1` (stereo not given), the cytotoxicity at 10 µM came out at 58.5%.

For `c1cc(-c2c[nH]c([C@@H]3COCCN3C3CCOCC3)n2)ccn1`, the cytotoxicity at 10 µM was -0.113%.

As to `Cc1cc(C(=O)Nc2ccc(OCCN3CCN(C)CC3)cc2)[nH]n1`, the cytotoxicity at 10 µM is -2.51%.

On to `Fc1ccc(CN2CCCn3nnc(COCC4CC4)c3C2)cc1`, for which the cytotoxicity at 10 µM is -109%.

In the case of `c1ccc(NCc2cnc3n2CCN(CC2CCOC2)CC3)nc1` (stereo not given), the cytotoxicity at 10 µM was -76.5%.

With `COC(=O)CCNC(=O)c1cnc(Cc2ccc(F)cc2)s1`, the cytotoxicity at 10 µM is -5.87%.

On to `Cc1nnc(N2CCCC3(CN(Cc4ccncc4)CCO3)C2)o1` (stereo not given), for which the cytotoxicity at 10 µM is -13.5%.

As to `COCC(O)CNC(=O)Nc1ccc(Cl)cc1-n1cccc1` (stereo not given), the cytotoxicity at 10 µM is -6.93%.

In the case of `Cc1c(C2SCC(=O)Nc3c2cnn3C(C)(C)C)cnn1C` (stereo not given), the cytotoxicity at 10 µM was -1.21%.

As to `Cc1cn2c(n1)CCC(NC(=O)c1cc(C(C)C)no1)C2` (stereo not given), the cytotoxicity at 10 µM was -2.12%.

The values above are taken from ChEMBL document CHEMBL4513216, “Probing the Open Global Health Chemical Diversity Library for Multistage-Active Starting Points for Next-Generation Antimalarials” (ACS Infect Dis, 2020).
